Structures are written as SMILES. Several values for one entry are separate records, joined by “and”; a condition that tells them apart may be missing. Identical values can stand only once.

One assay deals with HepG2. Description: MTT anti-proliferative assay on HepG2. Particulars: Homo sapiens, HepG2, read-out: HepG2 (IC50). The assay is classed as cell-based. The procedure, abridged: (§1)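 Human MCF-7 and HepG2 cancer cell lines exposed to test compounds. Anti-proliferative IC50 given in μM. Each reported value is the mean of IC50 values from three separate experiments.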
Background: Formazan colour is commonly taken as a measure of viable cells.

In another assay the test system is MCF-7. Description: MTT anti-proliferative assay on MCF-7. Particulars: Homo sapiens, MCF7, read-out: MCF-7 (IC50). The format is cell-based. The procedure, abridged: as §1
A further assay concerns the target BRAF (Homo sapiens, UniProt P15056). Description: Kinase profiling test, BRAF. The format is biochemical.
A further assay has as its target CDK8 (Homo sapiens, UniProt P49336). Description: Kinase profiling test, CDK8. The assay is classed as biochemical. Particulars: CDK8 IC50 (mean ± SD).
In the next assay the test system is caspase-9. Description: RT-PCR caspase-9 expression in MCF-7 cells. The assay is classed as cell-based. Particulars: MCF-7, 0.06 µM; control 1.
Assay [1] deals with MCF-7 cells. Briefly: Apoptosis assay. The format is cell-based. Particulars: MCF-7, 0.06 µM, 72 h.
The subject of a further assay is WI-38. Briefly: Safety assay: cytotoxicity against normal human lung cells. The assay is classed as cell-based. The procedure, abridged: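 Normal human lung WI-38 cells exposed to test compound for in vitro cytotoxicity. IC50 in μM is the mean of IC50 values from three separate experiments. Selectivity index = IC50 in WI-38 / IC50 in MCF-7 or HepG2 cancer cells.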

In another assay the target is EGFR (Homo sapiens, UniProt P00533). Briefly: Kinase profiling test, EGFR. The format is biochemical.
Sequence of EGFR (P00533 25-1210): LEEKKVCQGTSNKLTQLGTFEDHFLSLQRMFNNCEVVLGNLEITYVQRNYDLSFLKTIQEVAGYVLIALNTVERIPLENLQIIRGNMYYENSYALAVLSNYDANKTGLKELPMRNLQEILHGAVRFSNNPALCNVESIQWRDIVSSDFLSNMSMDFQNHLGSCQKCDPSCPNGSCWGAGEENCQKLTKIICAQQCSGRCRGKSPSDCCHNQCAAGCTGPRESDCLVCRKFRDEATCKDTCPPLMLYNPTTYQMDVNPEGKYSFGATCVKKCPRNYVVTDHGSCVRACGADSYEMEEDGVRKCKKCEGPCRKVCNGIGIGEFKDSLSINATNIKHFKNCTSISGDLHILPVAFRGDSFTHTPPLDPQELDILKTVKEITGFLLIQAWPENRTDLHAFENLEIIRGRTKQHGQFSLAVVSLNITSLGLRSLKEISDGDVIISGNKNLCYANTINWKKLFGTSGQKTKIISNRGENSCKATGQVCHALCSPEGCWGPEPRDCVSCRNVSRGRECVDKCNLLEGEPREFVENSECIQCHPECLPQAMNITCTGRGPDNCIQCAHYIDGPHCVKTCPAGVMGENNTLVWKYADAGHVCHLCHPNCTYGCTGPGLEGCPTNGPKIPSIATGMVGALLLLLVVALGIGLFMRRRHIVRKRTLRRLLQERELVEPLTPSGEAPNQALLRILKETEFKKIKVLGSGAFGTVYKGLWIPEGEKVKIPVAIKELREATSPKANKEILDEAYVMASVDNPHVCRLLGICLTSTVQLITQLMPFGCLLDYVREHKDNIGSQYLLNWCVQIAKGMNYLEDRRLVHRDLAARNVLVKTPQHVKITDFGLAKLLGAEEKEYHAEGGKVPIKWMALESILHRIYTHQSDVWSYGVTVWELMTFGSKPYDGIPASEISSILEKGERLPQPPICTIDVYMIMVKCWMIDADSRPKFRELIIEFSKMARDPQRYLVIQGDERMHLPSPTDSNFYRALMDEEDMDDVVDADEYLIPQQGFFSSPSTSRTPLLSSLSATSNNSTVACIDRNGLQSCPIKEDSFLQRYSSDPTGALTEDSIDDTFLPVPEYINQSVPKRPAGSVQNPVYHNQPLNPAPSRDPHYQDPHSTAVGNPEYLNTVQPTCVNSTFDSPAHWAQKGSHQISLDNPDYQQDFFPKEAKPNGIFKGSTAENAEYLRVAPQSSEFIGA
The subject of another assay is caspase-8. Briefly: RT-PCR caspase-8 expression in MCF-7 cells. The format is cell-based. Particulars: MCF-7, 0.06 µM; control 1.
The next assay deals with VEGFR-2 (Homo sapiens, UniProt P35968). Briefly: biochemical.
Sequence of VEGFR-2 (P35968 20-1356): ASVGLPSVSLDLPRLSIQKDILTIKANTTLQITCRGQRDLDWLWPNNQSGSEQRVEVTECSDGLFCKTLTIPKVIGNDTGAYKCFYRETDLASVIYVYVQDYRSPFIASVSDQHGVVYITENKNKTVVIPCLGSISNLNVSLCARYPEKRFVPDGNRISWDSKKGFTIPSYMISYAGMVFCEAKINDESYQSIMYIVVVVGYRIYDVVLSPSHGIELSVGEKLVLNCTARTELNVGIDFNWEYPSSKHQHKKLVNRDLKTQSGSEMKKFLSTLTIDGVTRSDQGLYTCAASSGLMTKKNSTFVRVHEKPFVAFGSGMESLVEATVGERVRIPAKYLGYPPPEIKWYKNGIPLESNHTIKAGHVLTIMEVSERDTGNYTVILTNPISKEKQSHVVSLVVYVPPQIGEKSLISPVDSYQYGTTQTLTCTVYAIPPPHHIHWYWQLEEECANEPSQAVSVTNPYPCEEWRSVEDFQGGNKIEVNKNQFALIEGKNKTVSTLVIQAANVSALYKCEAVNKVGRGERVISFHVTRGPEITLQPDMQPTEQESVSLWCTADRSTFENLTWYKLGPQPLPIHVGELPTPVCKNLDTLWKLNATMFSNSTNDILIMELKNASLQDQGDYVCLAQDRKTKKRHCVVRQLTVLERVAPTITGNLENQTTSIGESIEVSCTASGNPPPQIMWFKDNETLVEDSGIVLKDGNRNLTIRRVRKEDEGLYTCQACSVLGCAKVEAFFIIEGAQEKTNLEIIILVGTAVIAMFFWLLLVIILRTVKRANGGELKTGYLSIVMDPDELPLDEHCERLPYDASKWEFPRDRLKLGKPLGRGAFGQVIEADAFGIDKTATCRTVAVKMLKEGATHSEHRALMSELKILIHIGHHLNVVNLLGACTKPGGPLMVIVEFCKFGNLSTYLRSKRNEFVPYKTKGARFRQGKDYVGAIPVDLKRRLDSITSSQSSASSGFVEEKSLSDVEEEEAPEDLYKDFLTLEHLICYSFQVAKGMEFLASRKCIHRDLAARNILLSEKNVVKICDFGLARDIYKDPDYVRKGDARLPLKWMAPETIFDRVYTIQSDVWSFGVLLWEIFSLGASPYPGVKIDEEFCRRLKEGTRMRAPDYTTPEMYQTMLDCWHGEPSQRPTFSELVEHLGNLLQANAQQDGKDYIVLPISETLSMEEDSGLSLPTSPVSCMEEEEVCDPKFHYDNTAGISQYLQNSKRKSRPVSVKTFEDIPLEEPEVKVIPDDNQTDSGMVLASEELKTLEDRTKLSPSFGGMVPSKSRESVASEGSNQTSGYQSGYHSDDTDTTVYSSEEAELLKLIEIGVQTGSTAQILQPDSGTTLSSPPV
For another assay, the target named is PIK3α (Homo sapiens, UniProt P42336). Briefly: Kinase profiling test, PIK3α. The format is biochemical.
Assay [2] relates to MCF-7 cells. Briefly: Cell cycle analysis by flow cytometry. The assay is classed as cell-based. Particulars: MCF-7, 0.06 µM, 72 h. On the technique in general: In flow cytometry, cells or beads pass a laser one at a time.

Sequence of CDK8 (P49336 whole entry): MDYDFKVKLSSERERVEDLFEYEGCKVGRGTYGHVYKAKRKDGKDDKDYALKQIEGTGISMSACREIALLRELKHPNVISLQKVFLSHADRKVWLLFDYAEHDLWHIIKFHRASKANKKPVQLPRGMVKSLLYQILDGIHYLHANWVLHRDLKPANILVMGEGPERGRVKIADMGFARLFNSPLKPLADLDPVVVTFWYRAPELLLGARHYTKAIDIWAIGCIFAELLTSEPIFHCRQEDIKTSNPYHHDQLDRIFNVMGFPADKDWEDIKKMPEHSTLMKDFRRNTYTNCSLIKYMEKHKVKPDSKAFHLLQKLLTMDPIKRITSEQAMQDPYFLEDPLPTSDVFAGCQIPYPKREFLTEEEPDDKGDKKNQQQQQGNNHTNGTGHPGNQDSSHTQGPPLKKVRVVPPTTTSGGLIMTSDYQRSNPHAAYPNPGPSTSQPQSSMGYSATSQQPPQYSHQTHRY
Sequence of CDK8 (P24863 whole entry partner): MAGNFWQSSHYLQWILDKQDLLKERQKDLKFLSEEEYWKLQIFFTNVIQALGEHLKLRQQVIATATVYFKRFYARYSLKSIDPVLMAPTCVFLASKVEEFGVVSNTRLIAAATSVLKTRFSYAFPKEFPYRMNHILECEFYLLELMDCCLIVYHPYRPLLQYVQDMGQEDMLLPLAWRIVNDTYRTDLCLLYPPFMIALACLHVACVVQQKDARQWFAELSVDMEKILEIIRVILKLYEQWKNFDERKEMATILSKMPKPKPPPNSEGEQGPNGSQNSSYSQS
Sequence of BRAF (P15056 whole entry): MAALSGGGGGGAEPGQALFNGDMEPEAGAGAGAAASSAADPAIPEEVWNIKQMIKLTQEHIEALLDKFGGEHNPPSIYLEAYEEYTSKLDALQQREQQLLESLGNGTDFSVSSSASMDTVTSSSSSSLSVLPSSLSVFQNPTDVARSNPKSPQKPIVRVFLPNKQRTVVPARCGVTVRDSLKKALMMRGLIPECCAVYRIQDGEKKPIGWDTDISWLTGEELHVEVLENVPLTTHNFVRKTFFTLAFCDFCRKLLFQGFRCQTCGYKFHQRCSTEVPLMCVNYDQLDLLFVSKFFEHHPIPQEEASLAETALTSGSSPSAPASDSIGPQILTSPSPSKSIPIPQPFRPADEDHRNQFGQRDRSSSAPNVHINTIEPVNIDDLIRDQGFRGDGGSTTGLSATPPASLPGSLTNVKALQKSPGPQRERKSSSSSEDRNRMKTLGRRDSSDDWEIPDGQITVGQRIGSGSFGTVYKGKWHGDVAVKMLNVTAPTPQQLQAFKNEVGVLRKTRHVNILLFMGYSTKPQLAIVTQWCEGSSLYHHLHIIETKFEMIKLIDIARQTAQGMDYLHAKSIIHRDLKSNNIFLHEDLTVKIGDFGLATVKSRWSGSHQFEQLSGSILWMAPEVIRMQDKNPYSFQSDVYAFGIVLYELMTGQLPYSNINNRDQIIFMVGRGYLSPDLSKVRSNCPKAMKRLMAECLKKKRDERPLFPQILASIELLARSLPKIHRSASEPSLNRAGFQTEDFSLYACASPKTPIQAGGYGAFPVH

For orientation: IC50 means the concentration needed to halve the response being measured. On to `CC(=O)Nc1ccc(/C(C)=N/N=c2\sc(C(C)=O)nn2-c2ccc(C)cc2)cc1` [Compound 16, N-(4-((E)-1-(((Z)-5-Acetyl-3-(p-tolyl)-1,3,4-thiadiazol-2(3H)-ylidene)hydrazono)ethyl)phenyl) acetamide], for which the half-inhibitory concentration (IC50) in the assay on HepG2 turned out to be 9920 ± 220 nM; in the assay with MCF-7 it was 1250 ± 20 nM.
As for `CNC(=O)c1cc(Oc2ccc(NC(=O)Nc3ccc(Cl)c(C(F)(F)F)c3)cc2)ccn1` [Sorafenib, reference compound], the IC50 worked out at 130 ± 30 nM in the assay on HepG2 and 140 ± 30 nM in the assay with MCF-7.
With `CCOC(=O)c1nn(-c2cccc(Cl)c2)/c(=N/N=C(\C)c2ccc(NC(=O)c3ccccc3)cc2)s1` [Compound 21a, Ethyl (Z)-5-(((E)-1-(4-benzamidophenyl)ethylidene)hydrazono)-4-(3-chlorophenyl)-4,5-dihydro-1,3,4-thiadiazole-2-carboxylate], the IC50 in the assay with HepG2 was 150 ± 10 nM; in the assay on MCF-7, 190 ± 10 nM.
The matching figures for `CCOC(=O)c1nn(-c2cccc(Cl)c2)/c(=N/N=C(\C)c2ccc(NC(=O)c3ccc(Cl)cc3)cc2)s1` [Compound 21b, Ethyl (Z)-5-(((E)-1-(4-(4-Chlorobenzamido)phenyl)ethylidene)hydrazono)-4-(3-chlorophenyl)-4,5-dihydro-1,3,4-thiadiazole-2-carboxylate]: 130 ± 10 nM and 140 ± 10 nM.
On to `CC(=O)c1nn(-c2ccc(C)cc2)/c(=N/N=C(\C)c2ccc(NC(=O)c3ccccc3)cc2)s1` [Compound 20b, N-(4-((E)-1-(((Z)-5-Acetyl-3-(p-tolyl)-1,3,4-thiadiazol-2(3H)-ylidene)hydrazono)ethyl)phenyl) benzamide], for which the half-inhibitory concentration (IC50) was 140 ± 10 nM in the assay with HepG2; 5840 ± 250 nM against BRAF; 266 ± 58 nM against CDK8; 190 ± 10 nM in the assay on WI-38 (Homo sapiens, WI-38, read-out: WI-38 IC50); 1430 ± 85 nM at EGFR; 51.1 nM and 51 nM against VEGFR-2 (VEGFR-2 IC50, mean of three experiments). For the same compound, the results for the concentration for half-maximal inhibition (IC50) at VEGFR-2 (VEGFR-2 inhibition), in the assay with MCF-7 and against PIK3α were 24 nM, 50 ± 10 nM and 2140 ± 95 nM, respectively. The “Caspase-9 RT-PCR (fold change)” value in the assay on caspase-9 is 5.44 fold change and 5.4353 fold change. In the assay on MCF-7 cells [1] (control 0.24), the Late apoptosis was 15.99%. This compound came in with an Early apoptosis in the assay on MCF-7 cells [1] (control 0.61) of 18.48%. The Necrosis in the assay with MCF-7 cells [1] (control 1.43) was determined as 4.14%. Further, the Total apoptosis in the assay on MCF-7 cells [1] (untreated 0.85) is recorded as 34.47%. The “Selectivity index HepG2” value in the assay on WI-38 (SI = IC50 in normal cells (WI-38)/IC50 in HepG2) was determined as 1.4. Further, in the assay with WI-38 (SI = IC50 in normal cells (WI-38)/IC50 in MCF-7), the “Selectivity index MCF-7” value worked out at 3.8. The “Caspase-8 RT-PCR (fold change)” value with caspase-8 was 3.42 fold change and 3.4176 fold change. Moreover, the “Cell cycle distribution % G2/M” value with MCF-7 cells [2] (control 13.72) stood at 11.99%. Besides, the “Cell cycle distribution % S” value in the assay with MCF-7 cells [2] (control 23.91) turned out to be 18.76%. Further, the “Cell cycle distribution % G0-G1” value in the assay with MCF-7 cells [2] (control 62.37) stood at 69.25%.
Consider `CC(=O)c1nn(-c2ccccc2Cl)/c(=N/N=C(\C)c2ccc(NC(=O)c3ccccc3)cc2)s1` [Compound 20a, N-(4-((E)-1-(((Z)-5-Acetyl-3-(2-chlorophenyl)-1,3,4-thiadiazol-2(3H)-ylidene)hydrazono)ethyl)phenyl)benzamide], for which the half-inhibitory concentration (IC50) in the assay on HepG2 turned out to be 130 ± 10 nM; in the assay with MCF-7, 60 ± 10 nM.

Values taken from publication PMC11539005 (RSC Advances, 2024).
